From the array DNA melting data of Ke et al. (doi:10.1101/2024.01.08.574731)

Key:
[1] = folding enthalpy; higher = less favourable; fluorescence melt of hairpins on a sequencing array, two-state fit; conditions: sodium 0.088 M
Procedure, shortened: (§1)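 Folding enthalpy and melting temperature were estimated with bootstrapped two-state fits and combined across four replicates by inverse-variance weighting, with fitted temperatures raised by 9.35 °C to match UV melts. The data were Cy3 fluorescence of library hairpins, with annealed Cy3 and quencher oligos, on a sequenced MiSeq flow cell in 50 mM Na-HEPES pH 8.0, 25 mM NaCl, imaged in 2.5 °C steps up to 60 °C and normalised to pre-quench Cy3 and control constructs.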

[2] = melting temperature; fluorescence melt of hairpins on a sequencing array, two-state fit, raised by 9.35 °C to match UV melts; conditions: sodium 0.088 M
Procedure, shortened: as §1

Sequence | folding enthalpy [1] | Tm [2]
GATCGTTGACACGATC ((((((....)))))) | -38.3 kcal/mol | 52.6 °C
GTTACACGAAAGTGGAAC (((.(((....))).))) | -36.7 kcal/mol | 56.7 °C
GAGTCTGGAAACAGATTC ((.((((....)))).)) | -26.2 kcal/mol | 40.9 °C
GTAATCGCGAAAGCGTAC (((..(((....)))))) | -6.16 kcal/mol | 26.7 °C
GGGTTCGGAAACGAGCTC (.(.(((....))).).) | -24 kcal/mol | 37.8 °C
GTTCGTCGAAAGACCAAC (((.(((....))).))) | -15.9 kcal/mol | 30.9 °C
GAGGCCGGAAACAGCCTC (((((.(....).))))) | -27.5 kcal/mol | 50.2 °C
GTGAACGAAAGTTGCAC ((((((....))).))) | -19.8 kcal/mol | 37.3 °C
GGAATACGAAAGTATCC (((.(((....)))))) | -17.9 kcal/mol | 42.8 °C
GATCGGTTATCCGATC ((((((....)))))) | -36.8 kcal/mol | 58.9 °C
GATCTGTTGACAGATC ((((((....)))))) | -43.8 kcal/mol | 53.1 °C
GCTGAAGGAAACCTCAGC (((((.(....).))))) | -37.2 kcal/mol | 47 °C
GATCACAGCGTGATC ((((((...)))))) | -42 kcal/mol | 61.9 °C
GTGTGGGGAAACCTACAC ((((.((....)).)))) | -32.6 kcal/mol | 50.6 °C
GCAAATCGAAAGATTGC (((.(((....)))))) | -24 kcal/mol | 48.9 °C
GGGCCCGAAAGGGCACCC ((((((....)))..))) | -9.72 kcal/mol | 65 °C
GCACTCGAAAGAGAGTGC ((((((....)))..))) | -38.7 kcal/mol | 59.9 °C
GCTTTACCGAAAGGTAGC (((..(((....)))))) | -13 kcal/mol | 37.7 °C
GATCTGAAGACAGATC ((((((....)))))) | -27.7 kcal/mol | 44.8 °C
GTCGCCGAAAGGCGGAC ((((((....))).))) | -11.2 kcal/mol | 58 °C
GGACTCGAAAGAGATCC ((((((....))).))) | -22.1 kcal/mol | 44.7 °C
GATCGTATCAACGATC ((((((....)))))) | -35.5 kcal/mol | 55 °C
GTACAGCGAAAGCTTTAC (((.(((....))).))) | -24.7 kcal/mol | 39.6 °C

Sequence | folding enthalpy [1] | Tm [2]
GATCGGGGCCCGATC ((((((...)))))) | -41.2 kcal/mol | 60.5 °C
GACCGCGAAAGCGTTGTC ((((((....)))..))) | -13.2 kcal/mol | 40.1 °C
GGCTATGGAAACATAGCC (((((((....))))))) | -37.6 kcal/mol | 66.1 °C
GGCTTTCGAAAGAAGCC (((.(((....)))))) | -41.6 kcal/mol | 52.8 °C
GAGTGGAAACACTC (((((....))))) | -29.6 kcal/mol | 51 °C
GTTGGCACGAAAGTGAAC (((..(((....)))))) | -20.6 kcal/mol | 38.8 °C
GGACATCGAAAGATTTCC (((.(((....))).))) | -32 kcal/mol | 39.6 °C
GATCACAGGTGTGATC ((((((....)))))) | -36.4 kcal/mol | 59.9 °C
GCATTCGAAAGAATTGC ((((((....))).))) | -19.5 kcal/mol | 41.1 °C
GGAAAAACGAAAGTTTCC (((..(((....)))))) | -14.9 kcal/mol | 35.6 °C
GAGTCCGAAAGGAAACTC ((((((....)))..))) | -19.4 kcal/mol | 40.2 °C
GAGACACGAAAGTGCCTC (((.(((....))).))) | -33.4 kcal/mol | 51.3 °C
GCCCTGCGAAAGCTGCGC ((.(.((....)).).)) | -16.9 kcal/mol | 40.2 °C
GTTAACGGAAACGCTAAC ((((.((....)).)))) | -28.1 kcal/mol | 36.2 °C
GGCATGGGAAACTATGCC (((((.(....).))))) | -38.9 kcal/mol | 53.6 °C
GGACAGGGAAACCTGTCC (((((((....))))))) | -37.4 kcal/mol | 68.3 °C
GATCCTAGGTAGGATC ((((((....)))))) | -38.7 kcal/mol | 52.9 °C
GATCATGATTATGATC ((((((....)))))) | -29.5 kcal/mol | 47.5 °C
GCCAAGGGAAACCTTGAC (.(((((....))))).) | -20.6 kcal/mol | 39.6 °C
GCGAAGAAATTCGC (((((....))))) | -28.3 kcal/mol | 55.5 °C
GCGGCTCTCCGC ((((....)))) | -26.3 kcal/mol | 55.6 °C
GAGCGCGGAAACGTGCTC ((((.((....)).)))) | -32.3 kcal/mol | 65.6 °C
GTCTAGGGAAACCTAGGC (.(((((....))))).) | -24.7 kcal/mol | 46.2 °C

Sequence | folding enthalpy [1] | Tm [2]
CGTTCGGAAACGATAACG ((((((....)))..))) | -30.6 kcal/mol | 36.1 °C
GGCATCGAAAGATAGGCC ((((((....)))..))) | -27.2 kcal/mol | 46 °C
GATCCTAGTGAGGATC ((((((....)))))) | -36.2 kcal/mol | 50.9 °C
GCGTTGCGAAAGCATTGC ((..(((....)))..)) | -17.7 kcal/mol | 43.5 °C
GAGTAGGGAAACCTGCTC (((.(((....))).))) | -34.5 kcal/mol | 48.5 °C
GTAAAAGGAAACTTTTAC (((((((....))))))) | -37.1 kcal/mol | 46.4 °C
GTCAGTCGAAAGACAGAC (((.(((....))).))) | -39.4 kcal/mol | 51 °C
GGGGACGAAAGTCTACCC ((((((....)))..))) | -17.9 kcal/mol | 47.2 °C
GGTTTCACGAAAGTGACC (((..(((....)))))) | -12.3 kcal/mol | 29.2 °C
GGTCCGCGAAAGCGACC (((.(((....)))))) | -16.8 kcal/mol | 62.4 °C
GAAGGCGAAAGCCTTTTC ((((((....)))..))) | -11.1 kcal/mol | 51.3 °C
GAGATCGGAAACGATCTC (((((((....))))))) | -43 kcal/mol | 66.8 °C
GTAGTCGAAAGACCTTAC ((((((....)))..))) | -14.1 kcal/mol | 29.4 °C
GCCGCTACGAAAGTAGGC (((..(((....)))))) | -18 kcal/mol | 51 °C
GATCTCGGCAGAGATC ((((((....)))))) | -42 kcal/mol | 68.1 °C
GTCCACGAAAGTGGGGAC ((((((....)))..))) | -10.4 kcal/mol | 46.4 °C
GTCAGACGAAAGTCAGAC (((.(((....))).))) | -31.5 kcal/mol | 53.6 °C
GGCCGTACGAAAGTAGCC (((..(((....)))))) | -22.6 kcal/mol | 42.3 °C
GGTACTGGAAACAGCACC (((.(((....))).))) | -29.3 kcal/mol | 43.9 °C
GCCGACGGAAACGCCGGC ((((.((....)).)))) | -38.7 kcal/mol | 63 °C
GGTAACGAAAGTTTGACC ((((((....)))..))) | -19.4 kcal/mol | 28.9 °C
GTGGGCGAAAGCCTTCAC ((((((....)))..))) | -12.7 kcal/mol | 33.1 °C
GTAGCCGAAAGGCATTAC ((((((....)))..))) | -7.48 kcal/mol | 27 °C
